Laboratory results published in ChEMBL document CHEMBL4689842, “EUbOPEN Chemogenomics Library wave 1” (2021).

System: HEK-293T
Assay: Multiplex assay against HEK293T;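 on Population Tubulin-Different-Phenotype (%): share of the cells with healthy nuclei that show this phenotype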
Format: toxicity, cell-based
Conditions: human
Method in brief: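 Compound was added to live cells that had been stained at seeding with Hoechst33342, BioTracker Green Microtubule Cytoskeleton Dye, MitoTracker Red and Annexin V Alexa Fluor 680, and imaging followed on a CQ1 microscope at 37°C and 5% CO2. CellPathfinder machine-learning gating divided cells into Hoechst high-intensity objects or normal cells, normal cells into healthy, pyknosed or fragmented nuclei, and pyknosed cells into mitotic or apoptotic. Tubulin, mitochondrial-mass and membrane-permeability phenotypes are per cents of healthy-nucleus cells.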

[1] = 12 h, 1 µM, compound concentration 1 uM, replicate 1
[2] = 12 h, 1 µM, compound concentration 1 uM, replicate 2
[3] = 12 h, 10 µM, compound concentration 10 uM, replicate 1
[4] = 12 h, 10 µM, compound concentration 10 uM, replicate 2
[5] = 24 h, 1 µM, compound concentration 1 uM, replicate 1
[6] = 24 h, 1 µM, compound concentration 1 uM, replicate 2
[7] = 24 h, 10 µM, compound concentration 10 uM, replicate 1
[8] = 24 h, 10 µM, compound concentration 10 uM, replicate 2
[9] = 48 h, 1 µM, compound concentration 1 uM, replicate 1
[10] = 48 h, 1 µM, compound concentration 1 uM, replicate 2
[11] = 48 h, 10 µM, compound concentration 10 uM, replicate 1
[12] = 48 h, 10 µM, compound concentration 10 uM, replicate 2

## COc1cc2c(NC3CCN(C(C)C)CC3)nc(N3CCC(F)(F)CC3)nc2cc1OCCCN1CCCC1
[1]
  Population Apoptotic (%): 67%
  Population Fragmented Nuclei (%): 16%
  Population Healthy Nuclei (%): 32%
  Population Hoechst High Intensity Objects (%): 19%
  Population Membrane Permeable-Phenotype (%): 0%
  Population Mitochondria Different-Phenotype (%): 96%
  Population Mitotic Cells (%): 32%
  Population Normal (%): 80%
  Population Pyknosed Nuclei (%): 50%
  Population Tubulin-Different-Phenotype (%): 76%
  Total Cell Count: 324
[2]
  Population Apoptotic (%): 37%
  Population Fragmented Nuclei (%): 8%
  Population Healthy Nuclei (%): 40%
  Population Hoechst High Intensity Objects (%): 6%
  Population Membrane Permeable-Phenotype (%): 4%
  Population Mitochondria Different-Phenotype (%): 56%
  Population Mitotic Cells (%): 62%
  Population Normal (%): 93%
  Population Pyknosed Nuclei (%): 51%
  Population Tubulin-Different-Phenotype (%): 48%
  Total Cell Count: 235
[3]
  Population Apoptotic (%): 90%
  Population Fragmented Nuclei (%): 8%
  Population Healthy Nuclei (%): 26%
  Population Hoechst High Intensity Objects (%): 18%
  Population Membrane Permeable-Phenotype (%): 0%
  Population Mitochondria Different-Phenotype (%): 100%
  Population Mitotic Cells (%): 9%
  Population Normal (%): 81%
  Population Pyknosed Nuclei (%): 64%
  Population Tubulin-Different-Phenotype (%): 98%
  Total Cell Count: 298
[4]
  Population Apoptotic (%): 92%
  Population Fragmented Nuclei (%): 7%
  Population Healthy Nuclei (%): 24%
  Population Hoechst High Intensity Objects (%): 6%
  Population Mitochondria Different-Phenotype (%): 98%
  Population Mitotic Cells (%): 7%
  Population Normal (%): 93%
  Population Pyknosed Nuclei (%): 68%
  Population Tubulin-Different-Phenotype (%): 96%
  Total Cell Count: 245
[5]
  Population Apoptotic (%): 61%
  Population Fragmented Nuclei (%): 16%
  Population Healthy Nuclei (%): 42%
  Population Hoechst High Intensity Objects (%): 24%
  Population Membrane Permeable-Phenotype (%): 1%
  Population Mitochondria Different-Phenotype (%): 77%
  Population Mitotic Cells (%): 38%
  Population Normal (%): 75%
  Population Pyknosed Nuclei (%): 41%
  Population Tubulin-Different-Phenotype (%): 51%
  Total Cell Count: 348
[6]
  Population Apoptotic (%): 39%
  Population Fragmented Nuclei (%): 6%
  Population Healthy Nuclei (%): 60%
  Population Hoechst High Intensity Objects (%): 12%
  Population Membrane Permeable-Phenotype (%): 4%
  Population Mitochondria Different-Phenotype (%): 45%
  Population Mitotic Cells (%): 60%
  Population Normal (%): 87%
  Population Pyknosed Nuclei (%): 33%
  Population Tubulin-Different-Phenotype (%): 45%
  Total Cell Count: 272
[7]
  Population Apoptotic (%): 85%
  Population Fragmented Nuclei (%): 11%
  Population Healthy Nuclei (%): 23%
  Population Hoechst High Intensity Objects (%): 24%
  Population Membrane Permeable-Phenotype (%): 0%
  Population Mitochondria Different-Phenotype (%): 100%
  Population Mitotic Cells (%): 14%
  Population Normal (%): 75%
  Population Pyknosed Nuclei (%): 65%
  Population Tubulin-Different-Phenotype (%): 91%
  Total Cell Count: 324
[8]
  Population Apoptotic (%): 95%
  Population Fragmented Nuclei (%): 7%
  Population Healthy Nuclei (%): 25%
  Population Hoechst High Intensity Objects (%): 14%
  Population Membrane Permeable-Phenotype (%): 1%
  Population Mitochondria Different-Phenotype (%): 92%
  Population Mitotic Cells (%): 4%
  Population Normal (%): 85%
  Population Pyknosed Nuclei (%): 67%
  Population Tubulin-Different-Phenotype (%): 86%
  Total Cell Count: 244
[9]
  Population Apoptotic (%): 55%
  Population Fragmented Nuclei (%): 19%
  Population Healthy Nuclei (%): 41%
  Population Hoechst High Intensity Objects (%): 25%
  Population Membrane Permeable-Phenotype (%): 4%
  Population Mitochondria Different-Phenotype (%): 38%
  Population Mitotic Cells (%): 44%
  Population Normal (%): 75%
  Population Pyknosed Nuclei (%): 38%
  Population Tubulin-Different-Phenotype (%): 38%
  Total Cell Count: 368
[10]
  Population Apoptotic (%): 17%
  Population Fragmented Nuclei (%): 8%
  Population Healthy Nuclei (%): 78%
  Population Hoechst High Intensity Objects (%): 12%
  Population Membrane Permeable-Phenotype (%): 7%
  Population Mitochondria Different-Phenotype (%): 9%
  Population Mitotic Cells (%): 82%
  Population Normal (%): 87%
  Population Pyknosed Nuclei (%): 12%
  Population Tubulin-Different-Phenotype (%): 33%
  Total Cell Count: 508
[11]
  Population Apoptotic (%): 89%
  Population Fragmented Nuclei (%): 18%
  Population Healthy Nuclei (%): 10%
  Population Hoechst High Intensity Objects (%): 26%
  Population Membrane Permeable-Phenotype (%): 3%
  Population Mitochondria Different-Phenotype (%): 96%
  Population Mitotic Cells (%): 10%
  Population Normal (%): 73%
  Population Pyknosed Nuclei (%): 70%
  Population Tubulin-Different-Phenotype (%): 82%
  Total Cell Count: 347
[12]
  Population Apoptotic (%): 94%
  Population Fragmented Nuclei (%): 8%
  Population Healthy Nuclei (%): 38%
  Population Hoechst High Intensity Objects (%): 21%
  Population Membrane Permeable-Phenotype (%): 5%
  Population Mitochondria Different-Phenotype (%): 97%
  Population Mitotic Cells (%): 5%
  Population Normal (%): 78%
  Population Pyknosed Nuclei (%): 53%
  Population Tubulin-Different-Phenotype (%): 84%
  Total Cell Count: 232

## CN(C)C/C=C/C(=O)Nc1cc2c(Nc3ccc(F)c(Cl)c3)ncnc2cc1O[C@H]1CCOC1.O=C(O)/C=C\C(=O)O.O=C(O)/C=C\C(=O)O [AFATINIB DIMALEATE]
[1]
  Population Apoptotic (%): 26%
  Population Fragmented Nuclei (%): 23%
  Population Healthy Nuclei (%): 54%
  Population Hoechst High Intensity Objects (%): 15%
  Population Membrane Permeable-Phenotype (%): 5%
  Population Mitochondria Different-Phenotype (%): 4%
  Population Mitotic Cells (%): 73%
  Population Normal (%): 84%
  Population Pyknosed Nuclei (%): 22%
  Population Tubulin-Different-Phenotype (%): 5%
  Total Cell Count: 581
[2]
  Population Apoptotic (%): 16%
  Population Fragmented Nuclei (%): 6%
  Population Healthy Nuclei (%): 87%
  Population Hoechst High Intensity Objects (%): 3%
  Population Membrane Permeable-Phenotype (%): 4%
  Population Mitochondria Different-Phenotype (%): 13%
  Population Mitotic Cells (%): 83%
  Population Normal (%): 96%
  Population Pyknosed Nuclei (%): 5%
  Population Tubulin-Different-Phenotype (%): 10%
  Total Cell Count: 1304
[3]
  Population Apoptotic (%): 23%
  Population Fragmented Nuclei (%): 17%
  Population Healthy Nuclei (%): 32%
  Population Hoechst High Intensity Objects (%): 18%
  Population Membrane Permeable-Phenotype (%): 17%
  Population Mitochondria Different-Phenotype (%): 35%
  Population Mitotic Cells (%): 76%
  Population Normal (%): 81%
  Population Pyknosed Nuclei (%): 50%
  Population Tubulin-Different-Phenotype (%): 82%
  Total Cell Count: 647
[4]
  Population Apoptotic (%): 17%
  Population Fragmented Nuclei (%): 3%
  Population Healthy Nuclei (%): 53%
  Population Hoechst High Intensity Objects (%): 4%
  Population Membrane Permeable-Phenotype (%): 9%
  Population Mitochondria Different-Phenotype (%): 64%
  Population Mitotic Cells (%): 82%
  Population Normal (%): 96%
  Population Pyknosed Nuclei (%): 42%
  Population Tubulin-Different-Phenotype (%): 97%
  Total Cell Count: 999
[5]
  Population Apoptotic (%): 25%
  Population Fragmented Nuclei (%): 17%
  Population Healthy Nuclei (%): 71%
  Population Hoechst High Intensity Objects (%): 10%
  Population Membrane Permeable-Phenotype (%): 6%
  Population Mitochondria Different-Phenotype (%): 3%
  Population Mitotic Cells (%): 74%
  Population Normal (%): 89%
  Population Pyknosed Nuclei (%): 11%
  Population Tubulin-Different-Phenotype (%): 7%
  Total Cell Count: 598
[6]
  Population Apoptotic (%): 12%
  Population Fragmented Nuclei (%): 20%
  Population Healthy Nuclei (%): 76%
  Population Hoechst High Intensity Objects (%): 3%
  Population Membrane Permeable-Phenotype (%): 4%
  Population Mitotic Cells (%): 87%
  Population Normal (%): 96%
  Population Pyknosed Nuclei (%): 3%
  Population Tubulin-Different-Phenotype (%): 9%
  Total Cell Count: 2098
[7]
  Population Apoptotic (%): 39%
  Population Fragmented Nuclei (%): 23%
  Population Healthy Nuclei (%): 34%
  Population Hoechst High Intensity Objects (%): 19%
  Population Membrane Permeable-Phenotype (%): 10%
  Population Mitochondria Different-Phenotype (%): 58%
  Population Mitotic Cells (%): 60%
  Population Normal (%): 80%
  Population Pyknosed Nuclei (%): 42%
  Population Tubulin-Different-Phenotype (%): 77%
  Total Cell Count: 637
[8]
  Population Apoptotic (%): 25%
  Population Fragmented Nuclei (%): 12%
  Population Healthy Nuclei (%): 55%
  Population Hoechst High Intensity Objects (%): 9%
  Population Membrane Permeable-Phenotype (%): 6%
  Population Mitochondria Different-Phenotype (%): 69%
  Population Mitotic Cells (%): 74%
  Population Normal (%): 90%
  Population Pyknosed Nuclei (%): 32%
  Population Tubulin-Different-Phenotype (%): 90%
  Total Cell Count: 1048
